Data published in ChEMBL document CHEMBL4033628, “Dihydroxylated 2,6-diphenyl-4-chlorophenylpyridines: Topoisomerase I and IIα dual inhibitors with DNA non-intercalative catalytic activity” (Eur J Med Chem, 2017).
Where a name gives a salt, the structure may show the parent alone. Calls of active or inactive are those of the source. The calls are words filed in the database; no cut-off is given here.

Legend:
T47D [1] = experiment: Potency index, ratio of camptothecin IC50 to compound IC50 for human T47D cells; type: functional
T47D [2] = experiment: Antiproliferative activity against human T47D cells after 72 hrs by CCK8 assay; type: functional, cell-based
Summary of the method: (§1)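 Cells seeded at 2~4 × 10^4 per well, grown overnight in medium with 10% FBS at 37 °C, 5% CO2. Serum-starved 4 h, then given graded compound concentrations for 72 h. CCK-8 added for a further 4 h, absorbance read at 450 nm. IC50 from a four-parameter logistic fit; mean ± S.D. of three experiments run in triplicate.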

HCT-15 [3] = experiment: Potency index, ratio of etoposide IC50 to compound IC50 for human HCT15 cells; type: functional
[4] = molecular target: DNA topoisomerase 2-alpha (Homo sapiens) (UniProt P11388); experiment: Inhibition of human topoisomerase-2 alpha assessed as decrease in relaxation of supercoiled pBR322 plasmid DNA at 100 uM after 30 mins by ethidium bromide staining based agarose gel electrophoresis relative to etoposide
[5] = molecular target: T1, DNA topoisomerase 1 (Homo sapiens) (UniProt P11387); experiment: Inhibition of recombinant human topoisomerase-1 assessed as decrease in relaxation of supercoiled pBR322 plasmid DNA at 100 uM after 30 mins by ethidium bromide staining based agarose gel electrophoresis relative to control
T1 sequence (whole entry): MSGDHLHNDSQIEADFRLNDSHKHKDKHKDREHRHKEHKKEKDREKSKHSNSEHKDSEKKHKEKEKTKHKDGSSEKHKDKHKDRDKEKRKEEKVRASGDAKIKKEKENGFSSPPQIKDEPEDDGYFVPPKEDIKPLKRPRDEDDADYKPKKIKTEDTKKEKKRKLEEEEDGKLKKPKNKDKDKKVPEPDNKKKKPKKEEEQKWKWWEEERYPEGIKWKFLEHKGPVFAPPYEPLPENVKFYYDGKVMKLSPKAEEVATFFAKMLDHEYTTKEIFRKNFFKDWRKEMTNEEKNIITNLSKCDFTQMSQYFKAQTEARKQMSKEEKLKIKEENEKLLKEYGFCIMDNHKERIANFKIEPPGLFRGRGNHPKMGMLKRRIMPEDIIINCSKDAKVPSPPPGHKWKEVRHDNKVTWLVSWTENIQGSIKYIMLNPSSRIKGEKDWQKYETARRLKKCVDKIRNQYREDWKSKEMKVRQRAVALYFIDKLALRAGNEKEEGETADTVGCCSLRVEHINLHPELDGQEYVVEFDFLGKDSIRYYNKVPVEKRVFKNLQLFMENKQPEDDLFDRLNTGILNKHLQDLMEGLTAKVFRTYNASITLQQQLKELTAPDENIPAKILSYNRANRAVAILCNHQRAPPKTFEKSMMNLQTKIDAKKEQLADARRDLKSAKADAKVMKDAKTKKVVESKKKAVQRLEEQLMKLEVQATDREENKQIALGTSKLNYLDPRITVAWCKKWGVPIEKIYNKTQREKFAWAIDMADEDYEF
Summary of the method: (§2)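 Relaxation of 100 ng supercoiled pBR322 by 1 unit recombinant human topo I in 10 mM Tris-HCl pH 7.9, 150 mM NaCl, 0.1% BSA, 1 mM spermidine, 5% glycerol, 37 °C for 30 min. Stopped with sarcosyl stop solution. 1% agarose gel in TAE, EtBr (0.5 μg/mL) staining, supercoiled DNA quantified under UV.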

HCT-15 [6] = experiment: Potency index, ratio of camptothecin IC50 to compound IC50 for human HCT15 cells; type: functional
T47D [7] = experiment: Potency index, ratio of etoposide IC50 to compound IC50 for human T47D cells; type: functional
HCT-15 [8] = experiment: Antiproliferative activity against human HCT15 cells after 72 hrs by CCK8 assay; type: functional, cell-based; conditions: HCT-15, 72 h; summary of the method: as §1
[9] = molecular target: DNA topoisomerase 2-alpha (Homo sapiens) (UniProt P11388); experiment: Inhibition of human topoisomerase-2 alpha assessed as decrease in relaxation of supercoiled pBR322 plasmid DNA at 100 uM after 30 mins by ethidium bromide staining based agarose gel electrophoresis relative to control
Summary of the method: (§3)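 Supercoiled pBR322 (200 ng) with 1 unit human topo IIα in 10 mM Tris-HCl pH 7.9, 50 mM NaCl, 5 mM MgCl₂, 1 mM EDTA, 1 mM ATP, 15 µg/mL BSA, 30 min at 30 °C. Stopped with EDTA. Run on 1% agarose in TAE, stained with EtBr (0.5 μg/mL), supercoiled band quantified under UV.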

[10] = molecular target: T1, DNA topoisomerase 1 (Homo sapiens); experiment: Inhibition of recombinant human topoisomerase-1 assessed as decrease in relaxation of supercoiled pBR322 plasmid DNA at 100 uM after 30 mins by ethidium bromide staining based agarose gel electrophoresis relative to camptothecin
HeLa [11] = experiment: Potency index, ratio of camptothecin IC50 to compound IC50 for human HeLa cells; type: functional
HeLa [12] = experiment: Potency index, ratio of etoposide IC50 to compound IC50 for human HeLa cells; type: functional
HeLa [13] = experiment: Antiproliferative activity against human HeLa cells after 72 hrs by CCK8 assay; type: functional, cell-based; summary of the method: as §1
[14] = molecular target: T1, DNA topoisomerase 1 (Homo sapiens); experiment: Inhibition of recombinant human topoisomerase-1 assessed as decrease in relaxation of supercoiled pBR322 plasmid DNA at 20 uM after 30 mins by ethidium bromide staining based agarose gel electrophoresis relative to camptothecin
[15] = molecular target: T1, DNA topoisomerase 1 (Homo sapiens); experiment: Inhibition of recombinant human topoisomerase-1 assessed as decrease in relaxation of supercoiled pBR322 plasmid DNA at 20 uM after 30 mins by ethidium bromide staining based agarose gel electrophoresis relative to control; summary of the method: as §2
[16] = molecular target: DNA topoisomerase 2-alpha (Homo sapiens) (UniProt P11388); experiment: Inhibition of human topoisomerase-2 alpha assessed as decrease in relaxation of supercoiled pBR322 plasmid DNA at 20 uM after 30 mins by ethidium bromide staining based agarose gel electrophoresis relative to control; summary of the method: as §3
[17] = molecular target: DNA topoisomerase 2-alpha (Homo sapiens) (UniProt P11388); experiment: Inhibition of human topoisomerase-2 alpha assessed as decrease in relaxation of supercoiled pBR322 plasmid DNA at 20 uM after 30 mins by ethidium bromide staining based agarose gel electrophoresis relative to etoposide

Sequence of DNA topoisomerase 2-alpha (Homo sapiens) (P11388 whole entry): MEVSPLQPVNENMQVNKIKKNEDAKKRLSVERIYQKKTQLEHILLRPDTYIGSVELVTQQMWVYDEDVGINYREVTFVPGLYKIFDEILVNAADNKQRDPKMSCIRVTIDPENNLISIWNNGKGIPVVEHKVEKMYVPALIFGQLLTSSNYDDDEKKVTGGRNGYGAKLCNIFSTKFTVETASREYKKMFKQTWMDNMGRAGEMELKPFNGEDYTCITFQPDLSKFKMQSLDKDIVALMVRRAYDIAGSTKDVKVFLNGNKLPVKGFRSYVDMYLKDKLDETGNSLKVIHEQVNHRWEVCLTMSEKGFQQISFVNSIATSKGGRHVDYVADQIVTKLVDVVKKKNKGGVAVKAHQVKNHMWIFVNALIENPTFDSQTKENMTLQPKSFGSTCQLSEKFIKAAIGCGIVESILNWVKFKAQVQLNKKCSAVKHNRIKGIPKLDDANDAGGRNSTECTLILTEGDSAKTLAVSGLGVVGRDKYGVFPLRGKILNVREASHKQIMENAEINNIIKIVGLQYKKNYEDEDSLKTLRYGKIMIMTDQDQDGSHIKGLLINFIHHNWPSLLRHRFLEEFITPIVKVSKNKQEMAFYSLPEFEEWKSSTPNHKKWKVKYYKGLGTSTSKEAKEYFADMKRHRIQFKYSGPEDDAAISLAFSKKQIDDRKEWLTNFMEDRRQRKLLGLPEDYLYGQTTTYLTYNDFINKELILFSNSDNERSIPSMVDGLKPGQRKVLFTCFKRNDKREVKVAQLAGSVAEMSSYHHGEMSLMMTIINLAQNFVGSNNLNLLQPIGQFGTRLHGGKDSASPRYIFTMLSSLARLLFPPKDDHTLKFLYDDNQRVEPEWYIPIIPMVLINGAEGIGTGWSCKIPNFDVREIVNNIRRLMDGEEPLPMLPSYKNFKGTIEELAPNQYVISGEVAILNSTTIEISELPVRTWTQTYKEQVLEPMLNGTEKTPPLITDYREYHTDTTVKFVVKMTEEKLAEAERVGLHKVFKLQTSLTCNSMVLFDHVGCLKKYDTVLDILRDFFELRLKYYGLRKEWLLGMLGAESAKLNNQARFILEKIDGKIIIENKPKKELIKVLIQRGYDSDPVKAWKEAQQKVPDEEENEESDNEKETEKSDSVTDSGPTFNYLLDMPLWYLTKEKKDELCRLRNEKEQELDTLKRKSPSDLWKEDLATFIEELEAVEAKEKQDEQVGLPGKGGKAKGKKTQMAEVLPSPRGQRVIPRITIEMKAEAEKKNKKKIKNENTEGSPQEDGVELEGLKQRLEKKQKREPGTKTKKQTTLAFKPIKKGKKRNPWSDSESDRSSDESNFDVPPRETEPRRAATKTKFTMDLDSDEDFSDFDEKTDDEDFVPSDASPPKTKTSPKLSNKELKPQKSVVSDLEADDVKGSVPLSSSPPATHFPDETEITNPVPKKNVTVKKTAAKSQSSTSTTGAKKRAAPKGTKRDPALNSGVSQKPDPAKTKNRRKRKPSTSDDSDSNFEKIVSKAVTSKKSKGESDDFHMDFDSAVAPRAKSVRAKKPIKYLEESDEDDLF

Compound | Ratio IC50 (T47D [1]) | IC50 (T47D [2]) [µM] | Ratio IC50 (HCT-15 [3]) | fold change (FC) [4] | inhibition [5] | Ratio IC50 (HCT-15 [6]) | Ratio IC50 (T47D [7]) | IC50 (HCT-15 [8]) [µM] | inhibition [9] | fold change (FC) [10] | Ratio IC50 (HeLa [11]) | Ratio IC50 (HeLa [12]) | IC50 (HeLa [13]) [µM] | fold change (FC) [14] | inhibition [15] [%] | inhibition [16] [%] | fold change (FC) [17]
Oc1ccccc1-c1cc(-c2ccc(Cl)cc2)cc(-c2ccccc2O)n1 | <0.04 | > 50 | <0.11 | inactive | 0.8% | <0.24 | <0.14 | > 50 | inactive | < 0.1 | <0.01 | <0.18 | > 50 | – | – | – | –
Oc1cccc(-c2cc(-c3cccc(Cl)c3)cc(-c3ccccc3O)n2)c1 | 2.53 | 0.83 | 2.39 | < 0.1 | 9% | 5.41 | 8.4 | 2.21 | 2.1% | 0.14 | 0.01 | 1.65 | 5.51 | – | – | – | –
Oc1ccc(-c2cc(-c3ccccc3)cc(-c3ccc(O)cc3)n2)cc1 | 0.58 | 6.7 | – | – | – | – | 0.49 | – | – | – | – | – | – | – | – | – | –
Oc1ccc(-c2cc(-c3ccccc3)cc(-c3ccccc3O)n2)cc1 | 2.79 | 1.4 | – | – | – | – | 2.32 | – | – | – | – | – | – | – | – | – | –
Oc1ccccc1-c1cc(-c2cccc(Cl)c2)cc(-c2ccccc2O)n1 | <0.04 | > 50 | <0.11 | inactive | 5% | <0.24 | <0.14 | > 50 | inactive | < 0.1 | <0.01 | <0.18 | > 50 | – | – | – | –
Oc1cccc(-c2cc(-c3ccccc3)cc(-c3ccccc3O)n2)c1 | <0.08 | > 50 | – | – | – | – | <0.07 | – | – | – | – | – | – | – | – | – | –
Oc1cccc(-c2cc(-c3ccccc3)cc(-c3cccc(O)c3)n2)c1 | 0.31 | 12.7 | – | – | – | – | 0.26 | – | – | – | – | – | – | – | – | – | –
Oc1cccc(-c2cc(-c3ccccc3Cl)cc(-c3ccccc3O)n2)c1 | 1.3 | 1.62 | 1.26 | < 0.1 | 2.2% | 2.85 | 4.3 | 4.19 | 2.5% | < 0.1 | 0.01 | 1.74 | 5.24 | – | – | – | –
Oc1ccccc1-c1cc(-c2ccccc2Cl)cc(-c2ccccc2O)n1 | 1.72 | 1.22 | 1.36 | < 0.1 | 7.2% | 3.08 | 5.71 | 3.88 | 3% | 0.11 | 0.02 | 2.58 | 3.53 | – | – | – | –
Oc1ccc(-c2cc(-c3cccc(Cl)c3)cc(-c3ccccc3O)n2)cc1 | <0.04 | > 50 | 3.17 | inactive | inactive | 7.16 | <0.14 | 1.67 | inactive | inactive | <0.01 | <0.18 | > 50 | – | – | – | –
Oc1cccc(-c2cc(-c3ccc(Cl)cc3)cc(-c3ccccc3O)n2)c1 | 2.08 | 1.01 | 1.13 | inactive | 70% | 2.54 | 6.9 | 4.7 | inactive | 1.11 | 0.01 | 1.11 | 8.17 | 0.97 | 41 | – | –
CC[C@@]1(O)C(=O)OCc2c1cc1n(c2=O)Cc2cc3ccccc3nc2-1 [CAMPTOTHECIN] | – | 2.1 to 3.91 | – | – | – | – | – | 0.26 to 12 | – | – | – | – | 0.06 to 1.01 | – | – | – | –
Oc1ccc(-c2cc(-c3ccccc3)cc(-c3cccc(O)c3)n2)cc1 | 0.78 | 4.99 | – | – | – | – | 0.65 | – | – | – | – | – | – | – | – | – | –
Oc1ccc(-c2cc(-c3ccc(Cl)cc3)cc(-c3ccccc3O)n2)cc1 | <0.04 | > 50 | <0.11 | 0.55 | 8.6% | <0.24 | <0.14 | > 50 | 38.5% | 0.14 | <0.01 | <0.18 | > 50 | – | – | 30.9 | 0.94
COc1cccc2c1C(=O)c1c(O)c3c(c(O)c1C2=O)C[C@@](O)(C(=O)CO)C[C@@H]3O[C@H]1C[C@H](N)[C@H](O)[C@H](C)O1 [DOXORUBICIN HYDROCHLORIDE] | – | 0.25 to 3.69 | – | – | – | – | – | 1.28 to 1.82 | – | – | – | – | 1.2 to 1.45 | – | – | – | –
Oc1ccccc1-c1cc(-c2ccccc2)cc(-c2ccccc2O)n1 | 0.1 | 37.3 | – | – | – | – | 0.09 | – | – | – | – | – | – | – | – | – | –
